Results published in paper PMC7401491 (Investigative Ophthalmology & Visual Science, 2020).
Where two headings read alike, the source gives them in different places. Ends that are not written are not given here.

B1: recombinant human S100 calcium binding protein S100A8 (untagged) (natural protein, UniProt P05109 1-93, looked up)
chain: MLTELEKALNSIIDVYHKYSLIKGNFHAVYRDDLKKLLETECPQYIRKKGADVWFKELDINTDGAVNFQEFLILVIKMGVAAHKKSHEESHKE
B2: cationic antimicrobial protein of 37 kDa (CAP37) (natural protein, human, UniProt P20160 27-248, looked up)
chain: IVGGRKARPRQFPFLASIQNQGRHFCGGALIHARFVMTAASCFQSQNPGVSTVVLGAYDLRRRERQSRQTFSISSMSENGYDPQQNLNDLMLLQLDREANLTSSVTILPLPLQNATVEAGTRCQVAGWGSQRSGGRLSRFPRFVNVTVTPEDQCRPNNVCTGVLTRRGGICNGDGGTPLVCEGLAHGVASFSLGPCGRGPDFFTRVALFRDWIDGVLNNPGP

Assays:
[1] = target: TLR4/MD-2 complex (Homo sapiens, UniProt O00206+Q9Y6Y9); assay: ELISA binding of His-tagged TLR4/MD-2 complex to coated proteins/peptides; conditions: for Binding of TLR4/MD-2 to coated protein/peptide (in words): ELISA, TLR4/MD-2 at 10 nM, compared with BSA
Summary of the method: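 ELISA against coated protein or peptide at 5 µg/ml (PBS pH 7.4; 2 h RT, then 4°C overnight), blocked with 3% BSA/PBST. Recombinant human TLR4/MD-2 complex, both chains His-tagged, 0–100 nM in PBST/0.1% BSA, 70 min at 37°C. Probed with anti-His mAb 1.0 µg/ml, then peroxidase secondary; OD 492 nm. 0-nM values subtracted; Kd derived; compared with BSA. Mean ± SEM, three independent experiments.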

[2] = target: CAP37-derived peptide 20-44 5RMP (human); assay: ELISA
[3] = target: CAP37-derived peptide 120-146 WH 5RMP (human); assay: ELISA
[4] = target: T1, CAP37-derived peptide 120-146 WH (human); assay: ELISA
T1 sequence (P20160 146-172 with Q131W R132H, looked up): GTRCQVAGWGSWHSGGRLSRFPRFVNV

[5] = target: T2, CAP37-derived peptide 20-44 (human); assay: ELISA
T2 sequence (P20160 46-70, looked up): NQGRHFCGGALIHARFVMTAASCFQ

[6] = target: T3, recombinant human TLR4/myeloid differentiation factor 2 (MD-2) complex (human, UniProt O00206 24-631; Q9Y6Y9 19-160); assay: ELISA
[7] = system: TLR4 activation by S100A9; assay: HEK-Blue hTLR4 assay, effect on activation of TLR4 by 10-nM S100A9; type: cell-based, human
[8] = system: S100A8; assay: ELISA binding of CAP37 to S100A8; set-up: species or system human; conditions: data not shown
[9] = target: T3, recombinant human TLR4/myeloid …; assay: ELISA; remark: listed apart in the source
[10] = target: TLR4 (Homo sapiens, UniProt O00206); assay: HEK-Blue hTLR4 stimulation assay; type: cell-based; conditions: HEK-hTLR4 cells
Summary of the method: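 HEK-Blue hTLR4 cells (human TLR4, MD-2, CD14, NF-κB/AP-1-driven SEAP), passages 3–15, detached with warm PBS and suspended serum-free at 1.4 × 10^5 cells/ml. Test compound in nuclease-free water at final 10 nM–100 µM; 24 h, 37°C, 5% CO2. SEAP read with Quanti-Blue, 3 h, OD 630 nm, normalised to BCA protein. Untreated background subtracted; expressed as % of 50-nM S100A9. Three experiments in triplicate.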

[11] = target: B2; assay: ELISA
[12] = target: CAP37-derived peptide 20-44 5RMP (human); assay: ELISA; remark: listed apart in the source
[13] = target: CAP37-derived peptide 120-146 WH 5RMP (human); assay: ELISA; remark: listed apart in the source
[14] = target: T1, CAP37-derived peptide 120-146 WH (human); assay: ELISA; remark: listed apart in the source
[15] = target: T2, CAP37-derived peptide 20-44 (human); assay: ELISA; remark: listed apart in the source
[16] = target: B1; assay: ELISA

Chain of TLR4/MD-2 complex (O00206 24-631 limits assumed): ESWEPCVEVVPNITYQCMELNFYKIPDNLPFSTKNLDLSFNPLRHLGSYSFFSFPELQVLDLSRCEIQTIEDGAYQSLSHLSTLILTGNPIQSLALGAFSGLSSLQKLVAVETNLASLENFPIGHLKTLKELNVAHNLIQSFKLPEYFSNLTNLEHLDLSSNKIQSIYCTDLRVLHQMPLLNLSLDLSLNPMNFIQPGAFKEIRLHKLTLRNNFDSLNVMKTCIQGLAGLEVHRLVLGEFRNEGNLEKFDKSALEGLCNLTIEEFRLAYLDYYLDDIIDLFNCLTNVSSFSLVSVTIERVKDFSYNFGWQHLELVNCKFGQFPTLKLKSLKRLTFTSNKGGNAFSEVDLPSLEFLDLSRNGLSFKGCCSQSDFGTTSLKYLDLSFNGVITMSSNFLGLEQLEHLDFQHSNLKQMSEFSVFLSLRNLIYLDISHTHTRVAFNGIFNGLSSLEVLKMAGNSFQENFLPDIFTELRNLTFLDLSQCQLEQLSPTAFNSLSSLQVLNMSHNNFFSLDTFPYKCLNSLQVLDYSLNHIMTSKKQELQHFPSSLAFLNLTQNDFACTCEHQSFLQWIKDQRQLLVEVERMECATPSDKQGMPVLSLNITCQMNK
Chain of TLR4/MD-2 complex (Q9Y6Y9 17-160 partner limits assumed): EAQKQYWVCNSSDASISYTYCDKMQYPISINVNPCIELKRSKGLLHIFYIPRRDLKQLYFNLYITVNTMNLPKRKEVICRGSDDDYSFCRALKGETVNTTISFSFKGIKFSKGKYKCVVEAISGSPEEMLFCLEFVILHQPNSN
Chain of TLR4 (O00206 24-839): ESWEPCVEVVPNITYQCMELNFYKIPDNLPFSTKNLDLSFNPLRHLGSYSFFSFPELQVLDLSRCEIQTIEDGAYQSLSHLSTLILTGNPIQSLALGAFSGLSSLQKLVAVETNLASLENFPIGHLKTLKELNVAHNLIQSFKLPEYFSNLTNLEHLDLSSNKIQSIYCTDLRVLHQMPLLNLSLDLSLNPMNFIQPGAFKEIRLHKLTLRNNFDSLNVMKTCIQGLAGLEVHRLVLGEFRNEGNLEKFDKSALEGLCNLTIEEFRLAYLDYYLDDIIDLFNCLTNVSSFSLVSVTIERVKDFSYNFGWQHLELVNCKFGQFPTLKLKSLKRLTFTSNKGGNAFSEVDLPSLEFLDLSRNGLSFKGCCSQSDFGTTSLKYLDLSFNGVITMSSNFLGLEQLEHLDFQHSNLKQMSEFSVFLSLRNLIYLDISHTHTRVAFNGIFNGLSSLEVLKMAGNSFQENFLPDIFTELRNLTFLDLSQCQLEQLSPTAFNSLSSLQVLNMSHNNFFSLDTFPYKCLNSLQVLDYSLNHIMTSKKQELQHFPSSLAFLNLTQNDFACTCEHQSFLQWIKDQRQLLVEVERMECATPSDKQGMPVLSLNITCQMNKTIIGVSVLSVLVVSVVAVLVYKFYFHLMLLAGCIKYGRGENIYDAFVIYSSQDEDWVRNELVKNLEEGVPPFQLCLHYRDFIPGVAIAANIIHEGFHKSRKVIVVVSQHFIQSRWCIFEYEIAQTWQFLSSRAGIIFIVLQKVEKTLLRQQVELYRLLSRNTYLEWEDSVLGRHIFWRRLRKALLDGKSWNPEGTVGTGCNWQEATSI
Chain of TLR4 (Q9Y6Y9 17-160 partner limits assumed): as the sequence (Q9Y6Y9 17-160 partner limits assumed) above
T3 sequence (O00206 24-631, chain 1 of 2): as the sequence (O00206 24-631 limits assumed) above
T3 sequence (Q9Y6Y9 19-160, chain 2 of 2): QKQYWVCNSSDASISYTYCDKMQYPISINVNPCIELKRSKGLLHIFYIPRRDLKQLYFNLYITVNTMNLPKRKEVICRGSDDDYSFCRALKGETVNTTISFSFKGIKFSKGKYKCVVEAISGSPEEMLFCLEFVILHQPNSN

In the case of “CG: cathepsin G purified from human neutrophils”, the “Binding of TLR4/MD-2 to coated protein/peptide (in words)” value [1] is reported as “did not significantly interact”.

In the case of “recombinant human TLR4/myeloid differentiation factor 2 (MD-2) complex (from UniProt O00206 24-631; Q9Y6Y9 19-160)”, the Kd [2] is reported as 270 nM, the Kd [3] is reported as 18.9 nM and the Kd [4] is reported as 229 nM. It also gave a Kd [5] of 90.6 nM.

With LDREANLTSSVTILPLPLQNATVEAGTR [95-122] the “Binding of TLR4/MD-2 to coated protein/peptide (in words)” value [1] was “only minimal interaction”.

In the case of “NE: neutrophil elastase purified from human neutrophils”, the “Binding of TLR4/MD-2 to coated protein/peptide (in words)” value [1] is reported as “did not significantly interact”.

B1: binds [6].

For B2, the “Decrease of TLR4 activation by S100A9” value ([7]; CAP37 0.01 nM preincubated 1 hour with 10-nM S100A9, from 50% to 30%) was ~20%, the “Decrease of TLR4 activation by S100A9” value ([7]; CAP37 10 nM preincubated 1 hour with 10-nM S100A9) was 10% and the “Decrease of TLR4 activation by S100A9” value ([7]; CAP37 1 µM preincubated 1 hour with 10-nM S100A9) was “no decrease”. For the same molecule, the “Interaction between CAP37 and S100A8 (in words)” value [8] was “specific, but low, interaction”, the “Binding of TLR4/MD-2 to coated protein/peptide (in words)” value [1] was “low, but specific, interaction” and the “Fold lower affinity for TLR4 than for S100A9” value ([1]; Kd 98 nM versus Kd 9.2 nM) was ~10 fold. The Kd [9] was 98 nM, the “Fold higher concentration at which TLR4 activation begins, versus S100A9” value [10] was “approximately 100 fold” and the “Concentration at which activation of TLR4 begins” value ([10]; 24 h, SEAP) was 100 nM.

B3: recombinant human S100 calcium-binding protein A9 (S100A9), C-terminus 8-His tag (natural protein, UniProt P06702 1-114, looked up)
chain: MTCKMSQLERNIETIINTFHQYSVKLGHPDTLNQGEFKELVRKDLQNFLKKENKNEKVIEHIMEDLDTNADKQLSFEEFIMLMARLTWASHEKMHEGDEGPGHHHKPGLGEGTP
In the case of B3, the Kd [11] is reported as 9.2 nM, the Kd [12] is reported as 23.5 nM and the Kd [13] is reported as 22.3 nM. For the same molecule, the Kd [14] was 37.3 nM, the Kd [15] was 43.8 nM and the “binding at 10 nM S100A9 relative to its binding to CAP37” value [16] was 2 fold.
